Entries after “also recorded” stand apart in the source; their conditions may differ. Where two headings read alike, the source gives them in different places.
Assays:
iNicSnFR3a = assay: Stopped-flow kinetics of ligand binding to iNicSnFR3a
[1] = cited from earlier work
[2] = system: iNicSnFR3a_ER expressed in HeLa cells; assay: Time-resolved fluorescence, iNicSnFR3a_ER in transfected HeLa cells; assay type: cell-based, human; details: Fig. 5 E; normalized to nicotine (100 µM)
[3] = cited from earlier work; for pKa: no reference printed; for logD7.4: ref Smith et al., 2012
[4] = system: iNicSnFR3a_PM expressed in HeLa cells; assay: Time-resolved fluorescence, iNicSnFR3a_PM in transfected HeLa cells; assay type: cell-based, human; details: Fig. 5 E; normalized to nicotine (100 µM)
purified iNicSnFR3a [5] = assay: Isothermal titration calorimetry with purified iNicSnFR3a; assay type: binding; details: PBS, 25°C
Procedure, shortened: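 Calorimetric titration: 100 µM protein in the cell titrated with 1 mM test ligand in PBS at 25°C. Binding isotherm yields equilibrium dissociation constant and stoichiometry (moles ligand per mole protein).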

[6] = system: iNiSnFR3a_Y357A_PM in HeLa cells; details: concentrations ≤300 µM
iNicSnFR1 = details: read-out: apparent nicotine EC50
[7] = system: AAV_iNicSnFR3b_ER in cultured mouse hippocampal neurons
[8] = system: _ER constructs in HeLa cells and hippocampal neurons; details: applied [nicotine] ≤ 5 µM; mean ± SEM, n = 8 cells
[9] = system: iNicSnFR3 biosensors targeted to the ER; assay type: cell-based
purified iNicSnFR3a [10] = assay: Fluorescence dose–response relations of purified iNicSnFR3a; assay type: biochemical; details: for ΔFmax/F0: excitation 485 nm, 3× PBS, 25°C; for sensitivity of iNicSnFR3a and iNicSnFR3b to other α4β2 agonists: unpublished data
[11] = system: iNicSnFR3a_ER in human dopaminergic neurons
[12] = system: _PM constructs in HeLa cells and hippocampal neurons; details: applied [nicotine] ≤ 5 µM; mean ± SEM, n = 8 cells
[13] = system: T. sp X513 OpuBC homologue; assay: Isothermal titration calorimetry with purified PBPs; assay type: binding, Thermoanaerobacter sp X513
α4β2 nAChRs [14] = details: cited from earlier work
[15] = system: AAV2/1.syn1.iNicSnFR3b_ER in cultured hippocampal neurons; assay: Time-resolved fluorescence, iNicSnFR3b_ER in cultured hippocampal neurons; assay type: cell-based, mouse; details: compared with nicotine responses and with varenicline responses on the PM
α7 nAChRs = details: cited from earlier work
α4β2 nAChRs [16] = details: ref Turner et al., 2011; Marks et al., 2015; Govind et al., 2017; cited from earlier work
[17] = system: iNicSnFR3a and iNicSnFR3b in HeLa cells and neurons; assay type: cell-based
[18] = ref Coe et al., 2005, Mihalak et al., 2006

For `CN1CCC[C@H]1c1cccnc1` [nicotine, (—)–Nicotine], the “koff-ext (extrapolation to zero [nicotine])” value (iNicSnFR3a; 25°C, PBS) is listed as 2.0 s⁻¹, the Kd (iNicSnFR3a; read-out: equilibrium-binding constant Kd = koff/kon, stopped-flow) is listed as 29 µM and the half-time of metabolism ([1]; in humans, ref Benowitz et al., 1991) is listed as about 20 min. The “peak [nicotine] in the plasma and brain of a smoker” value ([1]; ref Benowitz et al., 1991, Rollema et al., 2010) was about 1 µM, the fluorescence increases [2] was “only nicotine evoked fluorescence increases” and the pKa [3] was 7.5–8. For the same molecule, the pKa ([3]; listed as Nicotine) was 7.5–8.1, the logD7.4 [3] was −0.04 and the fluorescence increases [4] was “comparable fluorescence increases”. The Kd (purified iNicSnFR3a [5]) was 10 ± 2.5 µM, the “nicotine-induced ΔF” value [6] was “no detectable nicotine-induced ΔF” and the EC50 (iNicSnFR1) was 250 µM. The diffusion constant [7] was about 1 µm^2/ms, the “time scale of complete response” value ([7]; cell in ROI 3, ∼150 µm from the pipette tip) was about 10 s and the “time of fluorescence increase” value ([7]; cell within 10 µm of the pipette tip) was under 1 s. For the same molecule, the “[ΔF/F0]/[nicotine]” value [8] was 0.075 ± 0.019 µM⁻¹, the “[nicotine] in the ER versus the extracellular value” [9] was “within twofold; also recorded: less than twofold” and the “time for nicotine to leave the ER after removal from the extracellular solution” value [9] was at most 10 s. The “decrease in EC50 as the pH is increased from 6.0 to 9.0” value (purified iNicSnFR3a [10]; Fig. 3 I) was about 20 fold, the “EC50 for nicotine relative to EC50 for N’MeNic” value (purified iNicSnFR3a [10]; pH 6.0 to 9.0, Fig. 3 I) was 1.25- to 2 fold and the ΔFmax/F0 (purified iNicSnFR3a [10]; pH 7.5) was 14.5. The ΔFmax/F0 (purified iNicSnFR3a [10]; pH 9.0) was 3.5, the “maximum ΔF/F0” value [11] was 3–4 and the “slope [ΔF/F0]/[nicotine]” value ([11]; [nicotine] ≤ 5 µM, Fig. 6 F inset) was 0.087 µM⁻¹. For the same molecule, the EC50 ([11]; read-out: [nicotine] giving half-ΔFmax/F0) was about 20 µM and the “[ΔF/F0]/[nicotine]” value [12] was 0.063 ± 0.13 µM⁻¹.

In the case of `O=c1cccc2n1C[C@@H]1CNC[C@H]2C1` [cytisine], the “sensitivity of iNicSnFR3a and iNicSnFR3b to other α4β2 agonists” value (“sensitivity of iNicSnFR3a and iNicSnFR3b” below) (purified iNicSnFR3a [10]) is reported as “less sensitive”.

In the case of `C[N+](C)(C)CC(=O)O` [betaine], the “binding to the purified protein” value [13] is reported as “bind to this protein”.

For `c1cncc(OC[C@@H]2CCN2)c1` [A-85380], the “sensitivity of iNicSnFR3a and iNicSnFR3b” value (purified iNicSnFR3a [10]) was “less sensitive”.

In the case of `CN1C(=O)CC[C@H]1c1cccnc1` [cotinine], the ΔF (purified iNicSnFR3a [10]; Fig. 2 C) is reported as “near-zero ΔF values”.

With `C[N+](C)(C)CCO` [choline] the “binding to the purified protein” value [13] was “bind to this protein” and the “EC50 for choline relative to nicotine” value (purified iNicSnFR3a [10]; Fig. 2 C) was “more than fourfold greater”.

In the case of `c1cnc2cc3c(cc2n1)[C@@H]1CNC[C@H]3C1` [varenicline], the “inferred Kd relative to nicotine” value (iNicSnFR3a; stopped-flow) is given as “approximately threefold less”, the half-life ([1]; human plasma, ref Faessel et al., 2006) is given as about 24 h and the pKa [3] is given as 9.5–10. The logD7.4 [3] was −1.27, the agonist type (α4β2 nAChRs [14]; no reference printed) was “partial agonist” and the “potency relative to ACh” value (α4β2 nAChRs [14]; [18]) was “more potent than ACh”. For the same molecule, the “growth and decay phases of the ER varenicline-induced fluorescence” value [15] was “clearly slower”, the Kd (purified iNicSnFR3a [5]) was 3.5 µM and the agonist type (α7 nAChRs; no reference printed) was “full agonist”. The “potency relative to ACh” value (α7 nAChRs; [18]) was “more potent than ACh”, the “effect of exposure on α4β2 nAChRs” value (α4β2 nAChRs [16]) was “up-regulates” and the “time for varenicline to leave the ER after leaving the external solution” value ([9]; clinically relevant sub-µM concentrations) was “at most 60 s”. For the same molecule, the “agonist character for iNicSnFR3 fluorescence” value (purified iNicSnFR3a [10]) was “highly potent full agonist”, the “varenicline EC50 relative to nicotine” value (purified iNicSnFR3a [10]; purified iNicSnFR3a) was “approximately sixfold less” and the EC50 [17] was 1 to 4 µM.

With `CC(=O)OCC[N+](C)(C)C` [ACh, acetylcholine] the fluorescence increases [2] was “only nicotine evoked fluorescence increases”, the fluorescence increases [4] was “comparable fluorescence increases” and the “binding to the purified protein” value [13] was “bind to this protein”.

With `c1cnc2c(c1)O[C@H]1CCN3CC[C@@]1(C2)C3` [dianicline] the “sensitivity of iNicSnFR3a and iNicSnFR3b” value (purified iNicSnFR3a [10]) was “less sensitive”.
